In ChEMBL document CHEMBL1250521, “Design, synthesis, and preliminary biological evaluation of new isoform-selective f-current blockers” (J Med Chem, 2010):
pEC50: −log10 of the molar value.

Key:
[1] = target: Potassium/sodium hyperpolarization-activated cyclic nucleotide-gated channel 1 (Mus musculus) (UniProt O88704); assay: Blockade of mouse HCN1 expressed in HEK293 cells at 5 uM at -120 f-current amplitude by patch-clamp electrophysiological assay relative to control; format: cell-based
Outline: (§1)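 Single-concentration patch-clamp screen at 5 μM on HEK293 cells stably expressing mouse HCN1 or human HCN4. f-current block normalized to control; mean ± SEM of three to five experiments.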

[2] = target: T1, Potassium/sodium hyperpolarization-activated cyclic nucleotide-gated channel 2 (Mus musculus, UniProt O88703); assay: Blockade of mouse HCN2 expressed in HEK293 cells at -120 f-current amplitude by patch-clamp electrophysiological assay; format: cell-based
T1 sequence (O88703 whole entry): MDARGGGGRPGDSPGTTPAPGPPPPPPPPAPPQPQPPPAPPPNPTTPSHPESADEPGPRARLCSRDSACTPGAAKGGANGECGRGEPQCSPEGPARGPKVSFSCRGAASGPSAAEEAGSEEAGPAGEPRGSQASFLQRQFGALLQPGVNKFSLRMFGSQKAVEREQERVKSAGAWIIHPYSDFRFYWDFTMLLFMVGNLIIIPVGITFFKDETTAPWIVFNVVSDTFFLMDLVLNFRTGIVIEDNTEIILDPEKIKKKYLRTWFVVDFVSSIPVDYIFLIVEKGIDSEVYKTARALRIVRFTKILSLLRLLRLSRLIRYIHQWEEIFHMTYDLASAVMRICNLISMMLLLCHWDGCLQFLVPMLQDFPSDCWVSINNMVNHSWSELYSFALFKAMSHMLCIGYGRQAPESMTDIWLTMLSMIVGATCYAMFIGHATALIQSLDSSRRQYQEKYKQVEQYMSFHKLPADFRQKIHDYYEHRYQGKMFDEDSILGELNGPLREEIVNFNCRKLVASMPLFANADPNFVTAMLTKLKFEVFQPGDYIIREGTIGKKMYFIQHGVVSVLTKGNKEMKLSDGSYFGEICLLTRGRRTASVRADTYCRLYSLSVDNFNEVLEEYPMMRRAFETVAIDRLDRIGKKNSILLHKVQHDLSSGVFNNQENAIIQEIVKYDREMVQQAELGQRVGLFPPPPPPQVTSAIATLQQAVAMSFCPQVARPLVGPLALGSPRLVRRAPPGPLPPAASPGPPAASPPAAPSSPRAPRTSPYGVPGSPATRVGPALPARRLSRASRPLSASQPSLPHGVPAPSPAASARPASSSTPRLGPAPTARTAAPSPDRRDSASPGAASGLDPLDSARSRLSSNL
Outline: (§2)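 HEK293 cells stably transfected with mouse HCN1, mouse HCN2 or human HCN4. Patch-clamp recordings of hyperpolarization-activated f-current at varied concentrations to derive EC50.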

Mus musculus [3] = species on record: Mus musculus; assay: Selectivity ratio of EC50 for mouse HCN2 to EC50 for mouse HCN1
Outline: (§3)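 Selectivity expressed as the ratio of EC50 values from patch-clamp on stably transfected HEK293 cells expressing mouse HCN1, mouse HCN2 or human HCN4.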

[4] = Selectivity ratio of EC50 for mouse HCN2 to EC50 for human HCN4; outline: as §3
[5] = target: T2, Potassium/sodium hyperpolarization-activated cyclic nucleotide-gated channel 4 (Homo sapiens, UniProt Q9Y3Q4); assay: Blockade of human HCN4 expressed in HEK293 cells at -120 f-current amplitude by patch-clamp electrophysiological assay; format: cell-based; outline: as §2
T2 sequence (Q9Y3Q4 whole entry): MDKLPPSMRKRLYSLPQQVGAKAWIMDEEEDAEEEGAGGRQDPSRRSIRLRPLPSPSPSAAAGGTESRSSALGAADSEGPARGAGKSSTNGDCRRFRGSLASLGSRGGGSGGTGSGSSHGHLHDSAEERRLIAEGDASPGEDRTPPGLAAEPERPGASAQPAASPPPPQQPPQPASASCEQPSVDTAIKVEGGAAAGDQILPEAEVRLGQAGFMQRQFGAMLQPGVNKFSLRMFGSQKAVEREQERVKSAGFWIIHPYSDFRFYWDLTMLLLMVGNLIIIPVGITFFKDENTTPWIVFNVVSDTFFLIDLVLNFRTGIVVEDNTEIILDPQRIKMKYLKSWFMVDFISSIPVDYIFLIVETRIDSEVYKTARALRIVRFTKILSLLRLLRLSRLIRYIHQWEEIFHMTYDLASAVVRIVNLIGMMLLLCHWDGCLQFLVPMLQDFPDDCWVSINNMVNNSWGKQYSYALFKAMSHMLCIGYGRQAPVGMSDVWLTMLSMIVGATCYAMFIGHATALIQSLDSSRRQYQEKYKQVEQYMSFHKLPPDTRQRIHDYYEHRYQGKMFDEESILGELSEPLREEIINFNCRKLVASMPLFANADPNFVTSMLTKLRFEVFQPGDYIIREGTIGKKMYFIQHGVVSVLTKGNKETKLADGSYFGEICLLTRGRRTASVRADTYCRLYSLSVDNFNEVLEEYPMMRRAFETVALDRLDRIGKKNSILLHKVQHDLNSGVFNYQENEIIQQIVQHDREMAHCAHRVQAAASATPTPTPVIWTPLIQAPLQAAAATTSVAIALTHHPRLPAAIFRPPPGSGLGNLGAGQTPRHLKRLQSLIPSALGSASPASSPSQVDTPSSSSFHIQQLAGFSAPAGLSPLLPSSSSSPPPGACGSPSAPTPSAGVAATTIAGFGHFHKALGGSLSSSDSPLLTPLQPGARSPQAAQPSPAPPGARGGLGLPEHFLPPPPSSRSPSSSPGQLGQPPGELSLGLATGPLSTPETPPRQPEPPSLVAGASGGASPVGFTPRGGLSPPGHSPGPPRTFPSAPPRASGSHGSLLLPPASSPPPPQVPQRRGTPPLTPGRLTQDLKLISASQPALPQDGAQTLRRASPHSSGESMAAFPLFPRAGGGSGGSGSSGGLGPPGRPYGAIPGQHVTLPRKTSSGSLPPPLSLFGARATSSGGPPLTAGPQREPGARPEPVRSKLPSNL

[6] = Blockade of HCN in guinea pig spontaneously beating atria assessed as reduction of heart rate measured for 15 mins; format: tissue-based, Cavia porcellus
Outline: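 Isolated spontaneously beating guinea pig atria; cumulative concentrations 10-9-10-4 M applied, decrease in atrial rate recorded. EC50 obtained by fitting the concentration-effect curve to the Hill equation; mean ± SEM of three to four experiments.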

[7] = target: Potassium/sodium hyperpolarization-activated cyclic nucleotide-gated channel 1 (Mus musculus, UniProt O88704); assay: Blockade of mouse HCN1 expressed in HEK293 cells at -120 f-current amplitude by patch-clamp electrophysiological assay; format: cell-based; outline: as §2
[8] = target: T3, Potassium/sodium hyperpolarization-activated cyclic nucleotide-gated channel 4 (Homo sapiens) (UniProt Q9Y3Q4); assay: Blockade of human HCN4 expressed in HEK293 cells at 5 uM at -120 f-current amplitude by patch-clamp electrophysiological assay relative to control; format: cell-based; outline: as §1
T3 sequence (whole entry): T2 sequence (Q9Y3Q4 whole entry)

[9] = Selectivity ratio of EC50 for mouse HCN1 to EC50 for human HCN4; outline: as §3
Mus musculus [10] = species on record: Mus musculus; assay: Selectivity ratio of EC50 for mouse HCN1 to EC50 for mouse HCN2; outline: as §3

Chain of Potassium/sodium hyperpolarization-activated cyclic nucleotide-gated channel 1 (O88704 whole entry): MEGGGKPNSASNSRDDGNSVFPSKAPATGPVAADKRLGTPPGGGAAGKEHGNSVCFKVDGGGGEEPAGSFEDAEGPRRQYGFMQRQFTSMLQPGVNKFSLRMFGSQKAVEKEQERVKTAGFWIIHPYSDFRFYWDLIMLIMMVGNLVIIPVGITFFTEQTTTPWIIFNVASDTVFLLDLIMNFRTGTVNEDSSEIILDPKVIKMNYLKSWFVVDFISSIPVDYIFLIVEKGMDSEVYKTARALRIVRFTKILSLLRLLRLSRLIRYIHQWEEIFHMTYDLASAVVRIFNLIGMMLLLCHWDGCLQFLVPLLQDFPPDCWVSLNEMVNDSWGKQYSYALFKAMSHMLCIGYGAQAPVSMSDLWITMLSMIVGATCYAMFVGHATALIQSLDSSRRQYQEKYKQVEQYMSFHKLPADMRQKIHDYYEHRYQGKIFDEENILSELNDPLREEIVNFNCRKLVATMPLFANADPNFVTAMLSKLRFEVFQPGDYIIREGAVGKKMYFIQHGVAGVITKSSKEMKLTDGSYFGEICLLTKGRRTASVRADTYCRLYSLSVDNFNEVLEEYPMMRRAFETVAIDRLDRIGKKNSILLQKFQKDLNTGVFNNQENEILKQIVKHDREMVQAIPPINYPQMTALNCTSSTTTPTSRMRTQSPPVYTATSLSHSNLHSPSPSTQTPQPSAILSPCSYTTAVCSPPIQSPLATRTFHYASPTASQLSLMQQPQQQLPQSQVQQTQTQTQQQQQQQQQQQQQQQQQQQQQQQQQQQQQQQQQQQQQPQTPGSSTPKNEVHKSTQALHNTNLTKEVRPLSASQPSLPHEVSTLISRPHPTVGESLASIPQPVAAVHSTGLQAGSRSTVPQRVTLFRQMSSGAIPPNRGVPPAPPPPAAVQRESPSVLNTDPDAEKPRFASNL
Chain of Potassium/sodium hyperpolarization-activated cyclic nucleotide-gated channel 1 (Mus musculus) (O88704 whole entry): as above

COc1ccc([C@@H](C)CN(C)C/C=C\CN2C=Cc3cc(OC)c(OC)cc3CC2=O)cc1OC
residual activity [1]: 63%
pEC50 [2]: 5.64
Selectivity ratio (Mus musculus [3]): 4
Selectivity ratio [4]: 10
pEC50 [5]: 4.60
pEC50 [6]: 5.15
pEC50 [7]: 5.03
residual activity [8]: 83%

COc1ccc([C@@H](C)CN(C)C/C=C/CN2C=Cc3cc(OC)c(OC)cc3CC2=O)cc1OC
residual activity [1]: 85%
residual activity [8]: 72%

COc1ccc(CCN(C)C/C=C\CN2C=Cc3cc(OC)c(OC)cc3CC2=O)cc1OC
residual activity [1]: 53%
pEC50 [2]: 4.61
pEC50 [5]: 5.15
pEC50 [6]: 4.80
pEC50 [7]: 5.25
residual activity [8]: 59%

COc1ccc([C@H](C)CN(C)C/C=C/CN2C=Cc3cc(OC)c(OC)cc3CC2=O)cc1OC
residual activity [1]: 85%
residual activity [8]: 71%

COc1ccc(CCN(C)C/C=C/CN2C=Cc3cc(OC)c(OC)cc3CC2=O)cc1OC
residual activity [1]: 35%
pEC50 [2]: 4.76
pEC50 [5]: 5.14
pEC50 [6]: 4.95
pEC50 [7]: 5.64
residual activity [8]: 53%

COc1ccc([C@@H](C)CN(C/C=C/CN2C=Cc3cc(OC)c(OC)cc3CC2=O)C/C=C/CN2C=Cc3cc(OC)c(OC)cc3CC2=O)cc1OC
residual activity [1]: 60%
residual activity [8]: 73%

COc1ccc([C@@H](C)CN(C/C=C\CN2C=Cc3cc(OC)c(OC)cc3CC2=O)C/C=C\CN2C=Cc3cc(OC)c(OC)cc3CC2=O)cc1OC
Selectivity ratio [9]: 170
residual activity [1]: 27%
pEC50 [2]: 4.74
pEC50 [5]: 3.98
pEC50 [6]: 3.95
pEC50 [7]: 6.22
Selectivity ratio (Mus musculus [10]): 30
residual activity [8]: 93%

COc1ccc([C@H](C)CN(C/C=C\CN2C=Cc3cc(OC)c(OC)cc3CC2=O)C/C=C\CN2C=Cc3cc(OC)c(OC)cc3CC2=O)cc1OC
residual activity [1]: 76%
pEC50 [2]: 4.30
pEC50 [5]: 3.87
pEC50 [7]: 4.75
residual activity [8]: 92%

COc1ccc(CCN(C)CCCN2CCc3cc(OC)c(OC)cc3CC2=O)cc1OC [ZATEBRADINE]
pEC50 [2]: 5.26
pEC50 [5]: 5.07
pEC50 [6]: 4.87
pEC50 [7]: 4.78

COc1ccc(CCN(C/C=C\CN2C=Cc3cc(OC)c(OC)cc3CC2=O)C/C=C\CN2C=Cc3cc(OC)c(OC)cc3CC2=O)cc1OC
residual activity [1]: 82%
pEC50 [2]: 3.83
pEC50 [5]: 4.15
pEC50 [7]: 3.97
residual activity [8]: 75%

COc1cc2c(cc1OC)CC(=O)N(CCCN(C)C[C@H]1Cc3cc(OC)c(OC)cc31)CC2 [IVABRADINE]
residual activity [1]: 47%
pEC50 [2]: 5.34
pEC50 [5]: 5.37
pEC50 [7]: 5.35
residual activity [8]: 49%

COc1ccc([C@H](C)CN(C/C=C/CN2C=Cc3cc(OC)c(OC)cc3CC2=O)C/C=C/CN2C=Cc3cc(OC)c(OC)cc3CC2=O)cc1OC
residual activity [1]: 93%
residual activity [8]: 83%

COc1ccc([C@H](C)CN(C)C/C=C\CN2C=Cc3cc(OC)c(OC)cc3CC2=O)cc1OC
residual activity [1]: 76%
pEC50 [2]: 4.59
pEC50 [5]: 4.50
pEC50 [7]: 4.50
residual activity [8]: 91%
